Measurements: publication PMC8108386 (Chemical Science, 2020)
Where two headings read alike, the source gives them in different places.

Key:
[1] = Observations on stability and behaviour in solution; assay type: physicochemical; settings: 37 °C, extended periods of time, absence of a light trigger
[2] = Singlet oxygen quantum yield by direct 1O2 phosphorescence, relative to [Ru; assay type: physicochemical; settings: MeCN
SKMEL28 cells = test: Photocytotoxicity at high fluence and irradiance, Modulight ML8500; assay type: cell-based, human
How it was run: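 SKMEL28 photocytotoxicity was tested with a well-by-well illumination system that sets wavelength, fluence and irradiance separately for each well, allowing higher fluences and irradiances than whole-plate sources. Light-only control wells were included.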

[3] = tested on: human melanoma SKMEL28 cells; test: Cytotoxicity and photocytotoxicity, resazurin, 384-well, UTA; assay type: cell-based; settings: visible vs. 733 nm
female C57BL/6J mice = test: Maximum tolerated dose, dose escalation, intraperitoneal injection; assay type: in vivo, mouse
How it was run: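 A dose-escalation safety study in mice used intraperitoneal injection at doses up to 100 mg kg−1. MTD was assigned from the appearance of observable toxicity.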

B16F10 tumor = assay type: in vivo, C57BL/6NCrl mice; settings: for protection from tumor growth (tumor-free mice): challenged with live B16F10 cells
How it was run: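 B16F10 cells were treated in vitro with test compound (1.40 μM) plus light. Cells collected 4 h and 12 h post-treatment were pooled and injected SC into the left flank of female and male C57BL/6NCrl mice, with PBS as control. After 7 days, untreated B16F10 cells were injected into the right flank. Tumor growth and tumor-free survival were followed, and hazard ratios derived.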

[4] = tested on: A375, B16F10 and SKMEL28 melanoma cell lines; test: Dark and light cytotoxicity stated for all three melanoma cell lines; assay type: cell-based; settings: read-out: dark EC50 values, toward all three melanoma cell lines
How it was run: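 Log-phase A375, B16F10 and SKMEL28 melanoma cells were seeded and dosed with test compound (1 nM to 300 μM) in the dark. They were incubated 48 h, and viability was read by resazurin assay. EC50 is the concentration that reduces relative viability by 50%, taken from dose–response curves and reported as Log(EC50 ± SEM).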

Row | Substance | stability to ligand dissociation [1] | ΦΔ (singlet oxygen quantum yield) ([2]; λex 630 nm) | ΦΔ (singlet oxygen quantum yield) ([2]; λex 753 nm) | EC50 (SKMEL28 cells; 753 nm (200 J cm−2, 300 mW cm−2)) [µM] | photocytotoxicity with 976 nm (SKMEL28 cells; 976 nm regardless of the fluence (data not shown)) | reduction of cell viability (SKMEL28 cells; all light treatments except 810 nm, down to 2.5 μM) [%] | difference between the visible and NIR EC50 values [3] [fold] | maximum tolerated dose (MTD) (female C57BL/6J mice) [mg/kg] | protection from tumor growth (tumor-free mice) (B16F10 tumor; female C57BL/6 mice vaccinated with 2-PDT treated B16F10 cells) [%] | hazard ratios (B16F10 tumor; female and male mice, vaccinated vs. unvaccinated) | protection from tumor growth (tumor-free mice) (B16F10 tumor; male C57BL/6 mice vaccinated with 2-PDT treated B16F10 cells) [%] | EC50 [4] [µM] | ΦΔ (singlet oxygen quantum yield) ([2]; λex 455 nm (excitation maximum))
1 | [Ru(tpbn)(dppn)(4-pic)]Cl2 [Compound 2] | completely stable | 0.93 | 0.86 | 2.02 | ineffective | ≥ 60 | 5 | 50 | 80 | ≤ 0.2 | 55 | ≥ 46.3 | 
2 | [Ru(tpbn)(phen)(4-pic)]Cl2 [Compound 8] |  | 0.10 | 0.10 |  |  |  |  |  |  |  |  | ≥ 46.3 | 0.17
